Reference: PubChem BioAssay AID493091 (Sanford-Burnham Center for Chemical Genomics, 2011)
Screen size: about 340,000 compounds; about 3,000 (0.88%) were called active. This excerpt belongs to a sample that is enriched for actives. Values without a mark were called inactive.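 The calls were made as follows: active = inhibition above about 50% at 20 µM (limit read from the data); inactive = the rest.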

Each compound was assayed against Carboxy-terminal domain RNA polymerase II polypeptide A small phosphatase 1 (Homo sapiens) (UniProt Q9GZU7) (assay: inhibition of human SCP1 dephosphorylation activity – biochemical, colorimetric, uHTS, primary screen (AID 493091;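 also: plate controls were DMSO wells with enzyme for no effect and wells lacking enzyme for full effect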)). Details: Recombinant Scp1, phosphopeptide, malachite green phosphate absorbance; at 20 µM; active compounds read high.
Carboxy-terminal domain RNA polymerase II polypeptide A small phosphatase 1 (Homo sapiens), sequence (Q9GZU7 76-261 limits assumed): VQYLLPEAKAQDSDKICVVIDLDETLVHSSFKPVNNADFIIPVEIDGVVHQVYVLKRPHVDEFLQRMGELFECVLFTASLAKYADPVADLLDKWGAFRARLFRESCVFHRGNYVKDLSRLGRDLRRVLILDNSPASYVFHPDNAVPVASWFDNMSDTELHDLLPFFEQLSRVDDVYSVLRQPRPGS
Outline: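 Assay system: SCP-1 catalytic fragment, aa 76-261 | Buffer or medium: Tris acetate buffer pH 5.5 with MgCl2 and Tween-20 | Compound: One concentration, 20 µM, with 1.0% DMSO | Also added: Phospho 17-mer peptide substrate | Signal: Absorbance at 630 nm | Incubation: 45 min enzyme reaction at room temperature | Measure: % inhibition of SCP-1 phosphate liberation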

| Compound | inhibition |
| --- | --- |
| Cc1nnc(SCC(=O)Nc2ccc(S(=O)(=O)Nc3ccc(Cl)nn3)cc2)s1 | 79.2% (active) |
| O=C(N/N=C/c1ccc(Cl)c(Cl)c1)c1ccc2nc[nH]c2c1 | 2.5% |
| COc1ccc(S(=O)(=O)N(C)CC(=O)N2CCCC2)cc1Cl | -2.74% |
| O=C(CCC1CCCN(C(=O)c2ccc(F)c(F)c2)C1)N1CCN(c2ccccn2)CC1 (centres undefined) | -8.35% |
| COCCCNc1nc2ccccc2nc1NS(=O)(=O)c1ccc(F)cc1 | 54.7% (active) |
| CCOC(=O)C1=C(C)c2ccccc2OC1(C)C(=O)OCC (centres undefined) | 70.1% (active) |
| CN(C)C=NC(=O)c1cccn1-c1ncc(C(F)(F)F)cc1Cl | -4.15% |
| Cc1ccc(OCC(=O)NCCCNC(=O)c2cccnc2)cc1C | 3.67% |
| O=C(NN1C(=O)C2C3C=CC(O3)C2C1=O)c1ccccc1 (centres undefined) | 56% (active) |
| Nc1ncc(CN2CCCC(C(=O)Nc3ccc(-c4ccco4)cc3)C2)cn1 (centres undefined) | -3.44% |
| COc1ccc(-n2cnnc2SCC(=O)Nc2cccc([N+](=O)[O-])c2)cc1 | -10.7% |
| O=S(=O)(NC(=S)Nc1ccccc1)c1ccc(F)cc1 | -7.43% |
| C/C(=N\Nc1ncc(Cl)cc1Cl)c1ccc(S(=O)(=O)NCc2ccco2)cc1 | -6.85% |
| C#CCOCCOCCOCCNc1nc(N2CCN(C(=O)C([C@@H](C)O)n3cc([C@@H](N)CCCCN)nn3)CC2)nc(N2CCN(C(=O)[C@H](CCCCN)n3cc(CN)nn3)CC2)n1 (some centres undefined) | -0.3% |
| CC1CC(C)CN(CCOc2cccc3ccccc23)C1 (centres undefined) | -2.45% |
| COc1ccc(/C=C/C2=CC(C)(C)NC(=S)N2)c(OC)c1 | -2.22% |
| COc1ccc(CN2CCC(n3nccc3NC(=O)CCCc3ccccc3)CC2)cc1C | 6.87% |
| Cc1ccc(S(=O)(=O)Nc2nc(N)n(-c3ccccc3)n2)cc1 | -3.38% |
| COc1ccccc1N(CC(=O)NC1CCCC1)C(=O)C1(C)CC(=O)N=C2C=CC(C)=CN21 (centres undefined) | -2.31% |
| CC1CC(=O)N(CC(=O)Nc2cccc(Cl)c2)c2ccccc2S1(=O)=O (centres undefined) | -2.39% |
| CCc1ccc(NC(=O)CS(=O)CC(=O)N2CCN(c3ccccc3F)CC2)cc1 (centres undefined) | -3.07% |
| O=C(CNC(=O)c1n[nH]c2ccccc12)Nc1cc(Cl)ccc1Cl | 5.8% |
| O=c1c(-c2ccccc2)cnc2n1CCS2 | -9.56% |
| C=CC1=C(C(=O)O)N2C(=O)[C@@H](NC(=O)/C(=N\OCC(=O)O)c3csc(N)n3)[C@H]2SC1 | 71% (active) |

| Compound | inhibition |
| --- | --- |
| CCn1cc(CN2CCC(C(=O)Nc3cccc(-c4cccc(Cl)c4)c3)CC2)c(C)n1 | -4.7% |
| CN(C)C(CNC(=O)c1ccc(S(=O)(=O)NCc2ccco2)cc1)c1ccccc1 (centres undefined) | -0.87% |
| CCN(CC)C(=O)Oc1ccc(OC(=O)N(CC)CC)cc1 | 7.37% |
| COc1ccc2oc(=O)cc(-c3cc4ccccc4o3)c2c1 | -1.71% |
| Cc1ccc(CCCOC(=O)C[N+]2(C)CCCCC2)cc1 | 4.77% |
| Cc1ccc(C(=O)Nc2sc(Cc3ccc4c(c3)OCO4)c(C)c2C(N)=O)cc1 | -8.44% |
| CSc1nnc(SCc2nc3sc(C(=O)O)c(C)c3c(=O)[nH]2)s1 | 74% (active) |
| COc1ccc(S(=O)(=O)N(C)C[C@@H]2Oc3ccc(NC(=O)Nc4c(C)noc4C)cc3C(=O)N([C@H](C)CO)C[C@@H]2C)cc1 | 21.7% |
| C[C@H](CO)N1C[C@H](C)[C@@H](CN(C)C(=O)Nc2ccc3c(c2)OCO3)Oc2c(cccc2N(C)C)C1=O | 38.7% |
| Cc1onc(-c2c(F)cccc2Cl)c1C(=O)Nc1cccc(S(=O)(=O)N2CCCCC2)c1 | -7.5% |
| COc1ccc(/C(O)=C2/C(=O)C(=O)N(c3nc(C)c(C)s3)C2c2ccco2)cc1 (centres undefined) | -0.42% |
| COc1ccc(CC(=O)N2N=C(C)CC2(O)C(F)(F)F)cc1 (centres undefined) | -2.15% |
| Cc1ccc(NC(=O)c2cc(-c3ccc(C)o3)nc3ccccc23)nc1 | 67.5% (active) |
| CCOc1cc(NC(=O)CCl)c(OCC)cc1NC(C)=O | -1.31% |
| CC(Sc1nn(-c2ccc(Cl)cc2)c(=S)s1)C(=O)NCC1CCCO1 (centres undefined) | -9% |
| COc1ccccc1/C=C/C(=O)OCC(=O)NC1CCCCCC1 | -7.74% |
| Cc1ccc(COC(=O)CN2C(=O)NC3(CCCC3)C2=O)cc1 | -2.24% |
| COc1ccccc1CCC(=O)OCC(=O)N1CCN(S(=O)(=O)c2ccc(C)cc2C)CC1 | -11.1% |
| O=C(C1CCCO1)N1CCN(S(=O)(=O)c2ccc(Br)cc2)CC1 (centres undefined) | -5.02% |
| CCOC(=O)CCc1c(C)c2ccc(OCc3nn[nH]n3)c(C)c2oc1=O | 2.8% |
| O=C(NCc1ccccn1)C1CCN(S(=O)(=O)c2ccc(Br)cc2)CC1 | 3.99% |
| CCOc1cc(C(=O)O)ccc1OCCOc1ccccc1 | 6.63% |
| COc1ccc(/C=C/CN2CCCC(C(=O)c3cc(F)ccc3F)C2)cc1 (centres undefined) | -4.6% |
| CCOC(=O)c1cnn(Cc2ccccc2Cl)c1N | -4.87% |

| Compound | inhibition |
| --- | --- |
| COc1ccc(C(=O)N(CCN2CCOCC2)CC(=O)NC2CCCC2)cc1OC | -4.37% |
| CC1CCN(C(=O)COC(=O)CCC(=O)c2cccs2)CC1 | 0.96% |
| CC1CC(C)CN(C/C=C/c2ccccc2[N+](=O)[O-])C1 (centres undefined) | -6.48% |
| COc1ccccc1C(=O)NN1C(=O)C2C3C=CC(O3)C2C1=O (centres undefined) | -11.3% |
| O=C(Nc1nc(-c2ccco2)c(-c2ccco2)s1)c1ccco1 | -3.82% |
| Cc1ccc(C(=O)NNC(=O)c2ccc3c(c2)OCCO3)cc1 | -11.5% |
| COc1ccc2[nH]c(=S)cc(C)c2c1 | -4.32% |
| CCOc1cc(C2/C(=C(/O)c3ccc(S(=O)(=O)N4CCCCC4)cc3)C(=O)C(=O)N2CCOC)ccc1O (centres undefined) | 1.05% |
| Cc1cc(/C=C2\SC(=O)N(C)C2=O)c(C)n1-c1cccc(C(=O)O)c1 | 54.7% (active) |
| O=C(/C=C/c1cccc([N+](=O)[O-])c1)NCCSCc1ccco1 | -5.27% |
| Nn1c(SCC(=O)Nc2nccs2)nnc1-c1ccco1 | 1.62% |
| COCCNC(=O)C(OC(=O)c1cccs1)c1ccc(F)cc1 (centres undefined) | -8.1% |
| Cc1ccc(C(=O)O)cc1-c1ccc(/C=C2\SC(=O)N(CC(=O)Nc3ccc4c(c3)OCO4)C2=O)o1 | 94.1% (active) |
| COc1ccc(Cl)cc1C=CC=Nc1ccc(S(N)(=O)=O)cc1 | -0.31% |
| O=C(NC(=S)Nc1ccc(Cl)c(C(=O)O)c1)c1cncc(Br)c1 | 5.31% |
| CN(C)[C@@H]1C(=O)C(C(N)=O)=C(O)[C@@]2(O)C(=O)C3=C(O)c4c(O)ccc(Cl)c4[C@@H](O)[C@H]3C[C@@H]12 | -6.29% |
| COc1ccc(CNS(=O)(=O)c2cc(-c3cc(C)no3)ccc2C(C)C)cc1 | -11% |
| C/C=C\C=C\C(=O)N1CC2(CC(c3cccc(NC(=O)/C(C)=C\C)c3)=NO2)C[C@H]1C(N)=O (some centres undefined) | 34.8% |
| COc1ccc(Cc2nnc(SCC(=O)Nc3ccc(C)c(Cl)c3)[nH]c2=O)cc1 | 48% |
| CC(=O)Nc1ccccc1Sc1ccc2c3c(cccc13)C(=O)N(c1ccc(C)cc1)C2=O | 53.1% (active) |
| CN(C)S(=O)(=O)c1cc(NC(=O)CN2C(=O)NC3(CCCc4ccccc43)C2=O)ccc1Cl (centres undefined) | -6.5% |
| C[N+](C)(C)CCNC(=O)c1cc[n+](Cc2ccccc2)c(/C=N/O)c1 | 99.5% (active) |
| CC1CCN(c2ccc(S(=O)(=O)Nc3cc(C(=O)O)cc(C(=O)O)c3)cc2[N+](=O)[O-])CC1 | 54.5% (active) |
| Cc1sc2nc(CSCC(=O)NC3CCCCC3)[nH]c(=O)c2c1C | 1.62% |

| Compound | inhibition |
| --- | --- |
| NC(=O)CCN1CCN(S(=O)(=O)/C=C/c2ccccc2)CC1 | 5.89% |
| N#Cc1ccccc1CN1C(=O)S/C(=C/c2cccn2-c2cccc(C(=O)O)c2)C1=O | 70.5% (active) |
| CCOC(=O)C1CCN(S(=O)(=O)c2c(C)noc2C)CC1 | -4.7% |
| O=C(CCc1ccc(S(=O)(=O)N2CCOCC2)cc1)Nc1ccc2ccccc2c1 | -11.8% |
| O=C(CCC1CCCN(C(=O)Cc2ccc(F)cc2)C1)N1CCN(c2ccccn2)CC1 (centres undefined) | -6.06% |
| C[n+]1ccc(C(=O)NCc2ccccc2)cc1 | 92.7% (active) |
| O=C(Nc1cccnc1)c1cc2cc(Br)ccc2oc1=O | 101% (active) |
| C/C(CC(=O)Nc1ccc(Cl)cc1)=N\NC(=O)C(=O)NCCO | -2.46% |
| Cc1oc2c(C)c3oc(=O)c(CC(=O)N[C@@H](CC(C)C)C(=O)N[C@@H](Cc4ccccc4)C(=O)O)c(C)c3cc2c1C | 88% (active) |
| COc1ccc(C(=O)NC(=S)Nc2ccccc2N2CCN(S(C)(=O)=O)CC2)cc1OC | -10.7% |
| CCOC(=O)C1CCCN(C(=O)CN(c2ccc(OC)cc2)S(=O)(=O)c2c(C)noc2C)C1 (centres undefined) | 57.4% (active) |
| CCCCCC(=O)Nc1ccc(S(=O)(=O)Nc2ccc(Cl)nn2)cc1 | 4.6% |
| CC1CCCCC1NC(=O)c1cn(C)c2ccc(S(=O)(=O)N3CCOCC3)cc2c1=O (centres undefined) | -8.17% |
| Cn1c(N)c(C(=O)COC(=O)c2cccc(S(=O)(=O)N3CCOCC3)c2)c(=O)n(C)c1=O | 3.96% |
| O=C(Cc1ccc(Br)cc1)NCCc1ccccc1 | -9.76% |
| COCCN(C(=S)Nc1cccc(Cl)c1C)C(C)c1ccco1 (centres undefined) | -5.75% |
| CCSC1=C(C#N)C(=O)n2c1cc1c2CCCC1 | -1.97% |
| Cc1ccc(S(=O)(=O)CCC(=O)OCC(=O)NCCc2ccc(S(N)(=O)=O)cc2)cc1 | -5.47% |
| N#C/C=C/N1CCN(Cc2ccc3c(c2)OCO3)CC1 | -12.3% |
| COc1ccc(S(=O)(=O)N2CCC(C(=O)N3CCCC3)CC2)cc1C | -3.35% |
| O=C(N/N=C/c1ccco1)c1ccc(C(=O)N/N=C/c2ccco2)o1 | 83.9% (active) |
| c1ccc(CSc2nnc(-c3ccco3)c(-c3ccco3)n2)cc1 | 79.2% (active) |
